Data: ChEMBL document CHEMBL2034823, “Synthesis and antiviral activity of certain second generation methylenecyclopropane nucleosides” (Bioorg Med Chem, 2012)

Experiments:
[1] = Antiviral activity against HHV-6A infected in human HSB2 cells assessed as reduction in viral DNA after 7 days by hybridization assay; type: functional, cell-based, Human herpesvirus 6A; conditions: Human betaherpesvirus 6A, HSB2, 168 h
Summary of the method: (§1)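 Compound serially diluted in medium. Uninfected HSB-2 cells were infected with HHV-6A (GS)-infected HSB-2 cells, and Molt-3 cells with HHV-6B (Z29)-infected Molt-3 cells. Incubation 7 days at 37 °C. Lysis in 4.5 M NaCl/1.2 M NaOH, then transfer to nylon membrane. Viral DNA quantified by digoxigenin-probe hybridization and EC50 calculated. Duplicate wells.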

[2] = Cytotoxicity against human HSB2 cells after 7 days by Cell-Titer Glo assay; type: cell-based, CCRF-HSB-2
Summary of the method: (§2)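 Uninfected Akata, BCBL1, HSB-2 or MOLT-3 cells incubated with compound for seven days under the matching antiviral-assay conditions. CellTiter-Glo added and luminescence read. CC50 is the concentration reducing cell number by 50%.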

[3] = Cytotoxicity against human BCBL1 cells after 7 days by Cell-Titer Glo assay; type: cell-based; summary of the method: as §2
Human alphaherpesvirus 1 = test: Antiviral activity against HSV-1 infected in human HFF cells assessed as reduction in cytopathic effect after 3 days by crystal violet staining; type: functional, organism-based; conditions: Human alphaherpesvirus 1, HFF, 72 h
Summary of the method: (§3)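 Compound diluted over HFF monolayers, then HSV-1 (E-377) or HSV-2 (MS) added at MOI about 0.01 PFU/cell. Held 3 days in humidified 5% CO2. Stained 4 h with 0.1% crystal violet in formalin, rinsed, dried 24 h, and absorbance read at 595 nm. EC50 is 50% CPE reduction. Duplicate wells.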

Human gammaherpesvirus 4 = test: Antiviral activity against EBV Akata infected in human Akata cells assessed as reduction in viral DNA after 72 hrs by hybridization assay; type: functional, organism-based; conditions: human gammaherpesvirus 4, Akata
Summary of the method: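 Akata cells kept in RPMI 1640 with 10% FBS, L-glutamine, penicillin and gentamicin. Latent infection was switched to productive by adding goat anti-human IgG, and cells were seeded into compound dilutions made in growth medium. After 72 h the DNA was denatured and blotted onto nylon membrane. Viral DNA was measured with a digoxigenin-labeled probe plus anti-hapten antibody. EC50 is the concentration halving viral DNA. Duplicate wells.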

[4] = Cytotoxicity against human Akata cells after 7 days by Cell-Titer Glo assay; type: cell-based; summary of the method: as §2
[5] = Antiviral activity against HHV-6B infected in human Molt3 cells assessed as reduction in viral DNA after 7 days by hybridization assay; type: functional, cell-based, Human herpesvirus 6B; conditions: Human betaherpesvirus 6B, MOLT-3, 168 h; summary of the method: as §1
Human alphaherpesvirus 2 = test: Antiviral activity against HSV-2 infected in human HFF cells assessed as reduction in cytopathic effect after 3 days by crystal violet staining; type: functional, organism-based; conditions: Human alphaherpesvirus 2, HFF, 72 h; summary of the method: as §3
Human gammaherpesvirus 8 = test: Antiviral activity against HHV-8 infected in human BCBL1 cells assessed as reduction in viral DNA after 7 days by qPCR analysis; type: functional, organism-based; conditions: Human gammaherpesvirus 8, BCBL1, 168 h
Summary of the method: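 BCBL1 cells kept in RPMI 1640 with 10% FBS, penicillin, gentamycin and L-glutamine. Lytic infection induced with phorbol 12-myristate 13-acetate, then cells added to triplicate compound dilutions. Incubation 7 days at 37 °C in humidified CO2. EC50 is the concentration halving viral DNA accumulation.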

[6] = Cytotoxicity against human MOLT3 cells after 7 days by Cell-Titer Glo assay; type: cell-based, MOLT-3; summary of the method: as §2
Human alphaherpesvirus 3 = test: Antiviral activity against VZV infected in human HFF cells assessed as reduction in cytopathic effect after 7 days by crystal violet staining; type: functional, organism-based; conditions: Human alphaherpesvirus 3, HFF, 168 h
Human betaherpesvirus 5 = test: Antiviral activity against HCMV infected in human HFF cells assessed as reduction in cytopathic effect after 8 days by plaque reduction assay; type: functional, organism-based; conditions: Human betaherpesvirus 5, HFF, 192 h
Summary of the method: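 HFF monolayers seeded 2 days ahead and infected with AD169 at about 30 plaques per well, with 1 h adsorption. Compound was then added in MEM with 2% FBS, L-glutamine, penicillin, gentamycin and pooled human gamma globulin. After 8 days, neutral red stain and plaque counts by stereomicroscope. EC50 interpolated. Duplicate wells.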

[7] = Cytotoxicity against human HFF cells after 3 to 8 days by crystal voilet staining; type: cell-based
Summary of the method: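 Uninfected HFF cells exposed to the same concentrations as in the CPE assays (3 days for HSV, 7 for VZV, […]). Stained with crystal violet. CC50 is the concentration reducing cell number by 50%. Duplicate wells.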

| Structure (SMILES) | IC50 [1] [µM] | CC50 at 168 h [2] [µM] | CC50 at 168 h [3] [µM] | IC50 (Human alphaherpesvirus 1) [µM] | IC50 (Human gammaherpesvirus 4) [µM] | CC50 at 168 h [4] [µM] | IC50 [5] [µM] | IC50 (Human alphaherpesvirus 2) [µM] | IC50 (Human gammaherpesvirus 8) [µM] | CC50 at 168 h [6] [µM] | IC50 (Human alphaherpesvirus 3) [µM] | IC50 (Human betaherpesvirus 5) [µM] | CC50 [7] [µM] |
| --- | --- | --- | --- | --- | --- | --- | --- | --- | --- | --- | --- | --- | --- |
| Nc1nc(NC2CC2)c2ncn(/C=C3/CC3(CO)CO)c2n1 | > 20 | > 20 | 71.5 | > 60 | > 20 | > 20 | > 20 | > 60 | 71 | > 20 | > 60 | 24 | > 300 |
| CNc1nc(N)nc2c1ncn2/C=C1/CC1(CO)CO | > 20 | > 20 | 67 | > 300 | > 24 | > 24 | > 20 | > 300 | 62 | > 20 | > 300 | > 300 | 265 |
| CCCNc1nc(N)nc2c1ncn2/C=C1/CC1(CO)CO | > 20 | > 20 | > 20 | > 300 | > 24 | > 24 | – | > 300 | > 20 | – | > 300 | > 300 | > 300 |
| CC(C)Nc1nc(N)nc2c1ncn2/C=C1/CC1(CO)CO | > 20 | > 20 | > 20 | > 300 | > 24 | > 24 | – | > 300 | > 20 | – | > 300 | 160 | > 300 |
| CCCCNc1nc(N)nc2c1ncn2/C=C1/CC1(CO)CO | > 20 | > 20 | > 20 | > 300 | > 24 | > 24 | > 20 | > 300 | > 20 | > 20 | > 300 | > 60 | > 300 |
| CC(C)CNc1nc(N)nc2c1ncn2/C=C1/CC1(CO)CO | > 20 | > 20 | > 20 | > 300 | > 24 | > 24 | – | > 300 | > 20 | – | > 300 | > 300 | > 300 |
| Nc1nc(NC2CCCC2)c2ncn(/C=C3/CC3(CO)CO)c2n1 | > 20 | > 20 | 71.7 | > 60 | > 20 | > 20 | > 20 | > 60 | 63 | > 20 | > 60 | > 60 | > 300 |
| Nc1nc(NC2CCCCC2)c2ncn(/C=C3/CC3(CO)CO)c2n1 | > 20 | > 20 | > 20 | > 300 | > 24 | > 24 | – | > 300 | > 20 | – | > 300 | > 300 | > 300 |
| Nc1nc(NCc2ccccc2)c2ncn(/C=C3/CC3(CO)CO)c2n1 | > 20 | > 20 | 19.9 | > 300 | > 24 | > 24 | > 20 | > 300 | – | > 20 | > 60 | > 60 | > 300 |
| CN(C)c1nc(N)nc2c1ncn2/C=C1/CC1(CO)CO | > 20 | > 20 | > 20 | > 300 | > 24 | > 24 | – | > 300 | > 20 | – | 180 | > 300 | > 300 |
| Nc1nc(N2CCCC2)c2ncn(/C=C3/CC3(CO)CO)c2n1 | > 20 | > 20 | > 20 | > 300 | > 24 | > 24 | – | > 300 | > 20 | – | > 300 | > 300 | > 300 |
| Nc1nc(N2CCOCC2)c2ncn(/C=C3/CC3(CO)CO)c2n1 | > 20 | > 20 | > 20 | > 300 | > 24 | > 24 | – | > 300 | > 20 | – | > 300 | > 300 | > 300 |
| CCOc1nc(N)nc2c1ncn2/C=C1/CC1(CO)CO | > 20 | > 20 | > 20 | > 300 | 11.9 | > 20 | 11.2 | > 300 | > 20 | > 20 | > 100 | 1.6 | > 300 |
| CCCOc1nc(N)nc2c1ncn2/C=C1/CC1(CO)CO | 18 | > 20 | > 20 | > 300 | 8.9 | > 20 | 6.6 | > 300 | 16 | > 20 | 2.9 | 1.1 | > 300 |
| C=CCOc1nc(N)nc2c1ncn2/C=C1/CC1(CO)CO | > 20 | > 20 | > 20 | > 300 | 11 | > 20 | 11.4 | > 300 | 17 | > 20 | > 300 | 1.1 | > 300 |
| CCCCOc1nc(N)nc2c1ncn2/C=C1/CC1(CO)CO | > 20 | > 20 | > 20 | > 300 | 1.6 | > 20 | 3.2 | > 300 | > 20 | > 20 | > 100 | 1.6 | > 300 |
| CCCCCOc1nc(N)nc2c1ncn2/C=C1/CC1(CO)CO | > 20 | > 20 | > 20 | > 300 | 0.5 | > 20 | > 20 | > 300 | > 20 | > 20 | > 60 | 0.5 | 259 |
| CCCCCCOc1nc(N)nc2c1ncn2/C=C1/CC1(CO)CO | > 20 | > 20 | > 20 | > 300 | 7.3 | > 20 | 9.5 | > 300 | > 20 | > 20 | – | 3.9 | > 200 |
| CC(C)CSc1nc(N)nc2c1ncn2/C=C1/CC1(CO)CO | > 20 | 60 | > 20 | > 300 | 2.3 | > 20 | – | > 300 | > 20 | – | > 50 | 31 | > 300 |
| COc1nc(N)nc2nc[nH]c12 | > 20 | > 20 | 51 | > 300 | 1 | > 20 | > 20 | > 300 | 13 | > 20 | 7.4 | 2.8 | 171 |
| Nc1nc2c(ncn2COCCO)c(=O)[nH]1 [ACYCLOVIR] | – | – | – | 2.9 | – | – | – | 2.8 | – | – | – | – | > 300 |
| Nc1nc2c(ncn2COC(CO)CO)c(=O)[nH]1 [GANCICLOVIR] | – | – | – | – | – | – | – | – | – | – | – | 2.1 | > 300 |
